Measured values: publication PMC9394215 (Journal for Immunotherapy of Cancer, 2022)

Target: T1, human CD39 (Homo sapiens, UniProt P49961)
T1 sequence (P49961 1-510): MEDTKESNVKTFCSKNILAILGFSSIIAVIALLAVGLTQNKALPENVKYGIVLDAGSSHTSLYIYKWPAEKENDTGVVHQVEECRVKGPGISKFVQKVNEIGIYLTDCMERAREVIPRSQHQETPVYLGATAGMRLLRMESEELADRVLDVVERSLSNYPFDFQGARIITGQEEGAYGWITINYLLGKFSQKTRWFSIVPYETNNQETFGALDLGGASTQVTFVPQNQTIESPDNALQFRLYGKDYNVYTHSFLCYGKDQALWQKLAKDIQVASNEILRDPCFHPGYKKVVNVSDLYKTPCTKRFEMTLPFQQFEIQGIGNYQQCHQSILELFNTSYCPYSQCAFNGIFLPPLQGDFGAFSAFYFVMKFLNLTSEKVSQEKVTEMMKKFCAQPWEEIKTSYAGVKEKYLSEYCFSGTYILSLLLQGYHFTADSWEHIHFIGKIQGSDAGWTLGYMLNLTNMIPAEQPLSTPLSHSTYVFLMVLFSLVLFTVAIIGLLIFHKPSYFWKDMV
Assay type: biochemical
Settings: for inhibition of CD39 (in words): library screen at 10 µM, figure 3
Procedure, shortened: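 CD39 came from human umbilical cord membranes (50.0 ng protein per well). Substrate was 50 µM ATP in 10 mM HEPES, 2 mM CaCl2, 1 mM MgCl2, pH 7.4, with ≤2% DMSO. Enzyme and test compound were preincubated 5 min at 37°C; reaction ran 15 min at 37°C. Malachite green/molybdate was added and A600 read after 20 min at 25°C, minus a heat-denatured enzyme blank. Screening was at 10 µM; curves spanned 0.1–300 µM; n=3.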

Row | inhibition of CD39 (in words) | inhibition at 10 µM (read-out: inhibition of human CD39) | SMILES
1 | did not inhibit | – | C[C@@H](Oc1cc(-c2cnn(C3CCNCC3)c2)cnc1N)c1c(Cl)ccc(F)c1Cl [critozinib, Crizotinib]
2 | did not inhibit | – | CCc1cc2c(cc1N1CCC(N3CCOCC3)CC1)C(C)(C)c1[nH]c3cc(C#N)ccc3c1C2=O [alectinib, Alectinib]
3 | – | 33% | Cc1ccc(C(=O)Nc2ccc(CN3CCN(C)CC3)c(C(F)(F)F)c2)cc1C#Cc1cnc2cccnn12 [ponatinib, Ponatinib]
